This passage reports MIC, Activity and Ratio results from ChEMBL document CHEMBL3286091, “Novel N-linked aminopiperidine-based gyrase inhibitors with improved hERG and in vivo efficacy against Mycobacterium tuberculosis” (J Med Chem, 2014).

In assay [1] the test system is Mycobacterium tuberculosis. In words: Antimycobacterial activity against 5-(((3S,4R)-3-Fluoro-1-(2-(7-methoxy-2-oxo-1,5-naphthyridin-1(2H)-yl)ethyl)piperidin-4-ylamino)methyl)-2-methylnicotinonitrile-resistant Mycobacterium tuberculosis harboring DNA gyraseA D89N mutant. The format is functional.
In assay [2] the test system is Mycobacterium tuberculosis. In words: Antimycobacterial activity against moxifloxacin-resistant Mycobacterium tuberculosis harboring DNA gyraseA G88N mutant. It is filed as functional.
Assay [3] relates to Mycobacterium tuberculosis. In words: Antimycobacterial activity against 2-oxo-1-(2-(4-((3-oxo-3,4-dihydro-2H-pyrido[3,2-b][1,4]oxazin-6-yl)methylamino)piperidin-1-yl)ethyl)-1,2-dihydroquinoline-7-carbonitrile-resistant Mycobacterium tuberculosis harboring DNA gyraseA A74V mutant. It is filed as functional.
The subject of assay [4] is Mycobacterium tuberculosis. Put plainly: Antimycobacterial activity against spontaneously resistant mutant of Mycobacterium tuberculosis H37Rv at 10 to 20 times MIC up to 6 to 8 weeks. It is filed as functional, organism-based. Summed up: (§1)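 Single-step selection: mid-log H37Rv culture concentrated 100-fold to ~10^10 cfu/mL and plated in dilutions on 7H11 agar with varying drug concentrations. Drug-free plates were counted after 4 weeks at 37 °C and drug plates after 6−8 weeks. Frequency is the colony count on drug plates divided by viable cfu on drug-free plates.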

Assay [5] is described as follows: Ratio of MIC for 5-(((3S,4R)-3-Fluoro-1-(2-(7-methoxy-2-oxo-1,5-naphthyridin-1(2H)-yl)ethyl)piperidin-4-ylamino)methyl)-2-methylnicotinonitrile-resistant Mycobacterium tuberculosis harboring DNA gyraseA D89N mutant to MIC for wild-type Mycobacterium tuberculosis H37Rv ATCC 27294. The format is functional.
Assay [6] is described as follows: Ratio of MIC for 2-oxo-1-(2-(4-((3-oxo-3,4-dihydro-2H-pyrido[3,2-b][1,4]oxazin-6-yl)methylamino)piperidin-1-yl)ethyl)-1,2-dihydroquinoline-7-carbonitrile-resistant Mycobacterium tuberculosis harboring DNA gyraseA A74V mutant to MIC for wild-type Mycobacterium tuberculosis H37Rv ATCC 27294. It is filed as functional.
Assay [7] concerns Mycobacterium tuberculosis. Put plainly: Antimycobacterial activity against spontaneously resistant mutant of Mycobacterium tuberculosis H37Rv at 8 times MIC up to 6 to 8 weeks. The format is functional, organism-based. Summed up: as §1

In brackets after ≈: the same amount, converted by molar mass. Activity calls are given as the source filed them. The rule behind the calls is not given here.

Broadly, the MIC is the lowest concentration found to suppress growth. Lower therefore signals greater potency.

In the case of `O=C1COc2ccc(CN[C@H]3CCN(CCn4c(=O)ccc5ncc(F)cc54)C[C@H]3F)nc2N1`, the MIC was greater than 2 µg/mL in assay [1], 0.06 µg/mL (≈ 0.128 µM) in assay [2] and greater than 2 µg/mL in assay [3].
In the case of `COc1cnc2ccc(=O)n(CCN3CC[C@@H](NCc4cnc(C)c(C#N)c4)[C@@H](F)C3)c2c1`, the MIC is greater than 1 µg/mL in assay [1], 0.03 µg/mL (≈ 0.0666 µM) in assay [2] and 1 µg/mL (≈ 2.22 µM) in assay [3]. Also, in assay [4], the result was inactive. The Ratio in assay [5] and in assay [6] was greater than 16 throughout.
Consider `N#Cc1ccc2ccc(=O)n(CCN3CCC(NCc4ccc5c(n4)NC(=O)CO5)CC3)c2c1`, for which the outcome in assay [7] was inactive. For the same compound, the minimum inhibitory concentration (MIC) in assay [1] is greater than 2 µg/mL; in assay [2], 0.03 µg/mL (≈ 0.0654 µM); in assay [3], 2 µg/mL (≈ 4.36 µM). Also, the Ratio in assay [5] and in assay [6] was greater than 16 in each case.
Consider `NNC(=O)c1ccncc1` [ISONIAZID], for which the MIC in assay [1] turned out to be 0.03 µg/mL (≈ 0.219 µM); in assay [2] it was 0.06 µg/mL (≈ 0.438 µM); in assay [3] it was 0.06 µg/mL (≈ 0.438 µM).
Take `COc1c(N2C[C@@H]3CCCN[C@@H]3C2)c(F)cc2c(=O)c(C(=O)O)cn(C3CC3)c12` [MOXIFLOXACIN]: the MIC in assay [1] stood at 1 µg/mL (≈ 2.49 µM); in assay [2], 4 µg/mL (≈ 9.96 µM); in assay [3] it was 0.06 µg/mL (≈ 0.149 µM). Also, the result in assay [4] was inactive.
Take `CO[C@H]1/C=C/O[C@@]2(C)Oc3c(C)c(O)c4c(O)c(c(/C=N/N5CCN(C)CC5)c(O)c4c3C2=O)NC(=O)/C(C)=C\C=C\[C@H](C)[C@H](O)[C@@H](C)[C@@H](O)[C@@H](C)[C@H](OC(C)=O)[C@@H]1C` [RIFAMPIN]: the MIC in assay [1] came out at 0.015 µg/mL (≈ 0.0182 µM); in assay [2], 0.008 µg/mL (≈ 0.00972 µM); in assay [3], 0.008 µg/mL (≈ 0.00972 µM).
`CC1COc2c(N3CCN(C)CC3)c(F)cc3c(=O)c(C(=O)O)cn1c23` (centres undefined) [OFLOXACIN]: the results for the MIC in assay [1], in assay [2] and in assay [3] were 4 µg/mL (≈ 11.1 µM), 16 µg/mL (≈ 44.3 µM) and 1 µg/mL (≈ 2.77 µM), respectively. Besides, the Ratio in assay [5] was determined as 8.
As for `Cc1ncc(CNC2CCN(CCn3c(=O)ccc4ccc(C#N)cc43)CC2)cc1C#N`, the MIC in assay [1] is greater than 2 µg/mL; in assay [2] it was 0.06 µg/mL (≈ 0.141 µM); in assay [3], greater than 2 µg/mL. The Ratio in assay [5] and in assay [6] was greater than 16 throughout.
In the case of `O=C(O)c1cn(C2CC2)c2cc(N3CCNCC3)c(F)cc2c1=O` [CIPROFLOXACIN], the outcome in assay [7] was inactive. In addition, the MIC was determined as 4 µg/mL (≈ 12.1 µM) in assay [1], 8 µg/mL (≈ 24.1 µM) in assay [2] and 0.25 µg/mL (≈ 0.754 µM) in assay [3]. In addition, the Ratio in assay [5] stood at 16.
